Measurements: PMC2874077 (Journal of medicinal chemistry, 2010)
Entries after “also recorded” stand apart in the source; their conditions may differ. Where two headings read alike, the source gives them in different places. One block for each compound: values may come before it.

How the values were obtained:
[1] = target: T1, human arginase I (Homo sapiens, UniProt P05089); test: Fixed-point kinetic assay with [14C-guanidino]-L-arginine; assay type: biochemical; settings: for mode of inhibition: from Lineweaver-Burk plots
T1 sequence (P05089 1-322): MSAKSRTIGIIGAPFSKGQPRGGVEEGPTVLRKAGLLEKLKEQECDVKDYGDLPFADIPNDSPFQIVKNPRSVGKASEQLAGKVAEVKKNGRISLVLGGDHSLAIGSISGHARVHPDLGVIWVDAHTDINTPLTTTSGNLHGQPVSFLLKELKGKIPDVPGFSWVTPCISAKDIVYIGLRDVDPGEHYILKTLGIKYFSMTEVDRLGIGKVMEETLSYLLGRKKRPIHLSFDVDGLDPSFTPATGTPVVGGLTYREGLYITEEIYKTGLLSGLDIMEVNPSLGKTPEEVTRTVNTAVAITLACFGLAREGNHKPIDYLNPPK
How it was run: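 Affinity derived from a replot of v0/vi (velocity without/with inhibitor) against inhibitor concentration. Mode of inhibition (competitive or noncompetitive) assigned from Lineweaver-Burk plots at several inhibitor concentrations.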

[2] = tested on: airways hyperresponsiveness in OVA/OVA Balb/C mice; assay type: in vivo, mouse
How it was run: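 Female Balb/C mice (6–8 weeks) were sensitized i.p. with 25 μg OVA plus 1 mg aluminium hydroxide on days 0 and 7, then given nebulized 6% OVA in PBS, or PBS, 25 min/day on days 14–20. On day 21: ketamine/xylazine anaesthesia, intubation, FlexiVent ventilation.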

[3] = tested on: airways hyperresponsiveness in OVA/OVA Balb/C mice; settings: cited from earlier work
[4] = OVA/OVA mice, nebulized 80 μg/g

SMILES: Nc1ncc(C[C@H](N)C(=O)O)[nH]1 [2AH, L-2-aminohistidine]
mode of inhibition [1]: noncompetitive

SMILES: Nc1ncc[nH]1 [2-Aminoimidazole, reference compound]
mode of inhibition [1]: noncompetitive

SMILES: N[C@@H](CSCCB(O)O)C(=O)O [BEC, S-(2-boronoethyl)-L-cysteine]
airways hyperresponsiveness ([3]; murine models of allergic airways inflammation ref 8a): reduces
maximum central airways responsiveness (RN max) to methacholine ([3]; same model, earlier study ref 8a): attenuates

SMILES: Nc1ncc(CC[C@H](N)C(=O)O)[nH]1 [AHH, 2-aminohomohistidine]
mode of inhibition [1]: competitive

Second part, led by results:

mode of inhibition [1]: competitive
SMILES: Nc1nccn1CCC[C@H](N)C(=O)O [A1P, 2-(S)-amino-5-(2-aminoimidazol-1-yl)-pentanoic acid]
maximum resistance of the central airways (RN) following methacholine challenge [2, 4]: significantly attenuated; also recorded: notably decreased
total resistance of the respiratory system (R) following methacholine challenge [2, 4]: attenuated significantly
airways hyperresponsiveness ([2]; murine model of allergic airways inflammation): significantly attenuates; also recorded: significantly reduces

inhibitory activity ([1]; enzymological assay): lacks inhibitory activity
SMILES: Nc1ncc(CCCC(N)C(=O)O)[nH]1 (stereo not shown) [A4P, 2-amino-5-(2-aminoimidazol-4-yl)-pentanoic acid]
